Shown are actives, neighbours in structure and some others; about 3.7% of the full set was active somewhere.
KCNQ1 inh: human KCNQ1 channel inhibition. CHO-K1 KCNQ1, FluxOR thallium flux fluorescence; hits give high values. B-score at 10 µM. 1.3% of 310,000 active. AID 2642;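 active means compounds whose thallium flux B-score, printed positive for inhibition, exceeds three library SD while starting fluorescence stays within three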;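 further: channel opened by potassium depolarization with thallium stimulus after 20 min compound exposure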
Kir21 inh: Kir2.1 (mouse) channel inhibition; P35561; HEK293-Kir2.1, FluxOR thallium flux fluorescence; hits give low values; B-score at 10 µM; 0.85% of 310,000 active; AID 1672;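 active means fluorescence ratio B-score at or below minus 3 SD of library scores, with starting-brightness B-score within 2 SD, cut at about -4.2 in these data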;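 further: channel flux triggered by added potassium and thallium sulfate stimulus; B-score of peak minus minimum fluorescence over baseline after thallium stimulus; more negative B-score means stronger Kir2.1 block with less thallium influx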
KCNK9 block: inhibitors of human KCNK9 two-pore domain potassium channel. 1.2% of 310,000 active. B-score at 10 µM. HEK293 KCNK9, FluxOR thallium flux fluorescence; hits give low values. Q9NPC2;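 active means ratio B-score over 3 SD below the library mean, with starting fluorescence within 5 SD of its mean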;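 further: negative B-score means less thallium flux so channel inhibition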
KCNQ1 pot: human KCNQ1 channel potentiation or activation; P51787; CHO-K1 KCNQ1, thallium flux FluxOR fluorescence; hits give high values; B-score at 10 µM; 0.35% of 310,000 active; AID 2648;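 active means fluorescence ratio B-score, a plate-corrected score, at least three library SD, with initial intensity B-score within 5 SD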
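Schedule – 37 °C overnight plating, 90-min dark dye load, 20-min compound pretreatment · System – stable KCNQ1 CHO-K1 line · Probe or stimulus – thallium- and potassium-containing depolarizing buffer · Measured by – kinetic FluxOR fluorescence, 10 s baseline plus 110 s post-stimulus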
KCNK3 inh: human KCNK3 channel inhibition, primary screen; O14649; B-score at 10 µM; 0.84% of 340,000 active; CHO-KCNK3 thallium flux, FluxOR fluorescence; hits give low values;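 active means B-score under library mean minus 4 SD, starting fluorescence ratio at most library mean plus 5 SD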;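 further: more negative B-score means stronger inhibition of thallium flux through KCNK3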
hERG protect: compounds protecting human hERG from proarrhythmic drug block; 0.51% of 310,000 active; AID 1511; activation (rescue from dofetilide block), less the hit threshold, % at 10 µM; CHO-hERG, FluxOR thallium flux, dofetilide IC70 present;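 active means activation above the mean of controls blocked by dofetilide plus 5 SD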;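 further: thallium influx through hERG after potassium depolarization seen as dye fluorescence rise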
Target sequence (Q12809 whole entry, looked up): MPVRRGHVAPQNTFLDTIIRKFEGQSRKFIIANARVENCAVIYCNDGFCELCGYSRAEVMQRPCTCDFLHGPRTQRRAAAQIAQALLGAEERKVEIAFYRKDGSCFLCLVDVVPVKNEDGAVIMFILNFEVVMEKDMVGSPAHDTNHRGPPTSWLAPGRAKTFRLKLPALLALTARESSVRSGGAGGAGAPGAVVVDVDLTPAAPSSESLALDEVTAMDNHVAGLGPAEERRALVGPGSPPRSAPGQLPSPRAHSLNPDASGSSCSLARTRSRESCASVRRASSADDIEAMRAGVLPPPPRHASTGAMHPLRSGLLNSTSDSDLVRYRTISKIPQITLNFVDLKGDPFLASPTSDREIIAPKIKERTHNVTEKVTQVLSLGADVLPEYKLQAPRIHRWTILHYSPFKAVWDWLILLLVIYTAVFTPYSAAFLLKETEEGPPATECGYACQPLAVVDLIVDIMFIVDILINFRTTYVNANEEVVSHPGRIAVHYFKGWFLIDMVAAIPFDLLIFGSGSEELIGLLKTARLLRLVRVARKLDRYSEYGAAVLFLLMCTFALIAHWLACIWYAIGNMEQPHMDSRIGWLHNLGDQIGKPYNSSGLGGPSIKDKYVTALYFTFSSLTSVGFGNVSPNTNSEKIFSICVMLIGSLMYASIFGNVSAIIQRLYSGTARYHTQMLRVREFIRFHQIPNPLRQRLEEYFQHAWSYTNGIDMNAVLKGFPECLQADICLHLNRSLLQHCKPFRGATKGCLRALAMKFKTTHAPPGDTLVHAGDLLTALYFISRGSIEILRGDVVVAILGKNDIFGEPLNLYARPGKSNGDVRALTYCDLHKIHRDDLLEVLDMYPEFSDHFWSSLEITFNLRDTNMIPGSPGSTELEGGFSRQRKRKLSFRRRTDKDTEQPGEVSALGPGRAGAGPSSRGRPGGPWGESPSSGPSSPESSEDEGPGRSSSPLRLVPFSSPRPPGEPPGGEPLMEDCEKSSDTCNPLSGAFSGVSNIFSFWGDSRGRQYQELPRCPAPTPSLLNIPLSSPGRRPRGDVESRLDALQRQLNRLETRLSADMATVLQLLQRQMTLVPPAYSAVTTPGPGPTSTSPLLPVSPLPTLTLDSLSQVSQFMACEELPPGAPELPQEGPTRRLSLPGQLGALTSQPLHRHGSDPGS
KCNK3 confirm: confirmation of human KCNK3 two-pore domain potassium channel inhibitors | shares compounds with KCNK3 inh | CHO-KCNK3 thallium flux, FluxOR fluorescence; 0% buffer, 100% carvedilol maximal block | ratio percent of control, % at 10 µM | 99% of 2,400 active | AID 651638;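 active means ratio percent of control, averaged over triplicates, above buffer control mean plus 5 SD, cut at about 64% in these data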;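 further: ratio is the fluorescence rise from min to max over baseline after thallium stimulus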
KCNK3 uninduced: counter-screen for KCNK3 inhibitors: effect in non-induced cells; shares compounds with KCNK3 inh; non-induced KCNK3 parental cells, FluxOR thallium flux; hits give low values; thallium flux ratio (lower = more inhibition) at 10 µM; 40% of 2,400 active;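 active means thallium flux ratio, averaged over three wells, more than 5 SD below the buffer control mean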;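 further: host cells are CHO cells without KCNK3 induction; ratio is peak minus trough fluorescence over baseline then normalized to buffer controls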
* hit, by the source's call; i = inactive; . = no result given.

SMILES | KCNQ1 inh | Kir21 inh | KCNK9 block | KCNQ1 pot | KCNK3 inh | hERG protect | KCNK3 confirm | KCNK3 uninduced
CC(=O)c1cn(CCOc2ccc(F)cc2)c2ccccc12 | i | -2.39 | i | i | -8.96* | -7.4 | 104.0* | i
COc1ccccc1N1CCN(C(=O)c2ccc3ncsc3c2)CC1 | . | . | . | . | i | . | . | .
O=C(Cn1c(=O)n(Cc2ccco2)c(=O)c2ccccc21)Nc1cccc(Cl)c1 | i | 2.19 | i | i | -14* | -3.2 | 97.7* | i
CN(C(=O)c1cccc(NC(=O)Cc2cccc(NC(=O)C3CCCN(C(=O)C4CCCCC4)C3)c2)c1)C1CCC1 (stereo not drawn) | . | . | . | . | i | . | . | .
CN(c1ccccc1)S(=O)(=O)c1ccc(Cl)c(C(=O)Nc2ccc(-c3nc4ccccc4[nH]3)cc2)c1 | i | 0.06 | i | i | i | -17.5 | . | .
O=C(Nc1ccc2nc(-c3cccs3)[nH]c2c1)c1ccco1 | i | 1.71 | i | i | -10.2* | -10.4 | 81.3* | i
COc1cccc(NC(=O)COC(=O)C2CCCCC2)c1 | . | . | . | . | i | . | . | .
Cc1ccc(F)cc1NC(=O)C1C2CCC(O2)C1C(=O)O (stereo not drawn) | i | 0.01 | i | i | i | -7.7 | . | .
O=C(CN1C(=O)c2ccccc2C1=O)N1CCN(C2c3ccccc3-c3ccccc32)CC1 | i | 1.16 | i | i | i | -8.8 | . | .
Cc1ccc(S(=O)(=O)Oc2cccc([N+](=O)[O-])c2)cc1 | . | . | . | . | i | . | . | .
CC(C)N(Cc1ccccc1)C(=S)NC1CCCCC1 | i | -5.42* | i | i | -8.86* | -9.8 | 111.3* | i
O=C1c2[nH]nc(-c3ccccc3O)c2C(c2cccc(Cl)c2)N1Cc1ccco1 (stereo not drawn) | i | 1.92 | i | i | i | -17.4 | . | .
CCn1c(SCC(O)c2ccccc2)nnc1-c1ccccc1 (stereo not drawn) | i | 0.28 | i | i | i | -8.0 | . | .
CCCCn1c(N)c(N(CC(C)C)C(=O)c2ccc(OC)c(S(=O)(=O)N3CCOCC3)c2)c(=O)[nH]c1=O | . | . | . | . | i | . | . | .
O=C(NC(=S)Nc1cccc2c(O)cccc12)c1ccco1 | i | 0.42 | i | i | i | 0.1 | . | .
CCC(=O)Nc1ccccc1C(=O)OC(c1ccccc1)c1ccccc1 | i | -0.51 | i | i | i | -12.3 | . | .
O=C(CSc1nnc(NC(=O)c2ccccc2F)s1)NCC1CCCO1 (stereo not drawn) | i | 0.28 | i | i | -8.81* | -8.8 | 86.0* | i
COc1ccc(CCNC(=O)c2cccc(C(=O)NCCc3ccc(OC)cc3)n2)cc1 | i | 0.86 | i | i | i | -8.6 | . | .
CCOc1ccccc1NC(=S)NC(=O)CCCOc1ccc(Cl)cc1Cl | i | -0.62 | i | i | -11.1* | 2.5 | 108.7* | i
NCC(c1ccccc1Cl)c1c[nH]c2ccccc12 (stereo not drawn) | i | -0.73 | i | i | i | -5.3 | . | .
Fc1ccccc1/C=C1\CCCC2=C1NC(=S)NC2c1ccccc1F (stereo not drawn) | i | 0.39 | i | i | -9.04* | -5.6 | 101.3* | i
CCc1nc(Nc2ccccc2OC)c2oc3ccccc3c2n1 | i | 0.27 | i | i | -9.16* | -5.3 | 116.3* | 0.145*
CCOC(=O)c1ccccc1-n1nnnc1C | i | 0.25 | i | i | i | -7.4 | . | .
Cc1ccc(-c2cc(-c3ccco3)c(C#N)c(=O)[nH]2)cc1 | i | -0.27 | i | i | i | -5.4 | . | .
Cc1cc(C)nc(N(C#N)Cc2cccc3ccccc23)n1 | i | -1.08 | i | i | -9.17* | -6.4 | 74.0* | i
SMILES | KCNQ1 inh | Kir21 inh | KCNK9 block | KCNQ1 pot | KCNK3 inh | hERG protect | KCNK3 confirm | KCNK3 uninduced
Cc1ccc(NC(=O)c2ncn(CCCN3CCN(c4ncccn4)CC3)n2)cc1C | . | . | . | . | i | . | . | .
Cc1ccccc1Nc1nc(N)nc(-c2oc3ccccc3c2C)n1 | i | 0.19 | -13.7* | i | -10.2* | -15.4 | 116.7* | 0.158*
CCOc1ccc(NC(=O)c2cn(-c3ccc(OCC)cc3)c(=O)c3cc(OC)c(OC)cc23)cc1 | i | -1.02 | i | i | i | -9.8 | . | .
COc1cc2c(cc1OC)C(c1cccs1)N(C(=S)NC(C)C)CC2 (stereo not drawn) | i | -1.4 | i | i | -11.5* | -15.8 | 94.3* | i
COc1ccc(/C=C/C(=O)c2ccc([N+](=O)[O-])o2)cc1 | i | 0.29 | i | i | -10.7* | -12.4 | 99.0* | i
COc1cc(NC(=O)CSCC(=O)Nc2cccc(C(F)(F)F)c2)c(Cl)cc1Cl | 7* | -1.65 | i | i | -11* | -12.0 | 114.7* | i
COCCCn1c(=O)c2ccccc2n(Cc2cc(C(=O)OC)ccc2OC)c1=O | i | -0.95 | i | i | i | -7.4 | . | .
CCOC(=O)c1cc(C#N)c(SCC(=O)c2cc(C#N)c(SC)nc2C)nc1C | i | 1.15 | i | i | -10.6* | -1.3 | 107.3* | 0.14*
O=C(O)CCCC(=O)N1CCN(c2nc(-c3ccccc3Cl)c3cc(Br)ccc3n2)CC1 | i | -0.61 | i | i | i | -7.0 | . | .
Cc1ccc(N(Cc2ccccc2)C(=O)c2cccc(S(=O)(=O)N3CC(C)OC(C)C3)c2)cc1 (stereo not drawn) | i | -0.12 | i | i | i | -15.7 | . | .
COc1cc(NC(=O)CN2C(=O)COc3ccc(S(=O)(=O)N4CCCCC4)cc32)cc(OC)c1 | i | -0.97 | i | i | -8.81* | -10.4 | 113.0* | i
Cc1cc(N2CCC(C(=O)NC3CC3)CC2)nc(-c2ccccc2)n1 | i | -0.09 | i | i | i | -6.7 | . | .
CSc1nc(N)nc2c1ncn2CC(=O)Nc1ccc(C)c(C)c1 | . | . | . | . | i | . | . | .
COc1ccccc1N1CCN(C(=O)CSc2nc3ccccc3[nH]2)CC1 | i | 0.96 | i | i | i | -11.1 | . | .
O=C(CCOc1cccc(Br)c1)Nc1ccc(F)c(S(=O)(=O)N2CCOCC2)c1 | . | . | . | . | -11.9* | . | 97.0* | i

Screening results from PubChem BioAssay.
